Test [1] has as its target Alpha adrenergic receptor 1A and 1B (Rattus norvegicus) (UniProt P15823+P43140). Description: Selectivity for ADRA1B over ADRA1A. Type of test: protein assay. The procedure, abridged:
(§1)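 Subtype selectivity is the antilog of the difference between the pKb values at α1A, α1B and α1D, measured in isolated rat prostatic vas deferens, spleen and thoracic aorta.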

The target in test [2] is T1, Alpha-1B adrenergic receptor (Rattus norvegicus) (UniProt P15823).
T1 sequence (whole entry): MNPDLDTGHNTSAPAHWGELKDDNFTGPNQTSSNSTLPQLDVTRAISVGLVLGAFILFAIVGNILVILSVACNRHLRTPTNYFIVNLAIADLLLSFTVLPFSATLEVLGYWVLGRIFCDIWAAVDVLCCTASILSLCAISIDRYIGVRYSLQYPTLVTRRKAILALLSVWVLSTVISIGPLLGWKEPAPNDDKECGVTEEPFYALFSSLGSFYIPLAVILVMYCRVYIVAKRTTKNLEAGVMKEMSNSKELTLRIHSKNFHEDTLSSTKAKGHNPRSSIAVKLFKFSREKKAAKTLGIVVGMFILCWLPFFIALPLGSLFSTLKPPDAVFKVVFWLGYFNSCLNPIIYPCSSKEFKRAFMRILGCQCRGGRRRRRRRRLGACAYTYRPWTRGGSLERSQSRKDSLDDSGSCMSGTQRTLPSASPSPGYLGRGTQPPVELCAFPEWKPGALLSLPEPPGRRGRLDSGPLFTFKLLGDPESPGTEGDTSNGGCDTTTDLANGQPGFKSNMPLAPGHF
Description: Antagonistic activity at ADRA1B in rat spleen. Type of test: functional, tissue-based. The procedure, abridged:
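Antagonism in isolated rat tissues: prostatic vas deferens (α1A), spleen (α1B), thoracic aorta (α1D). Each compound tested at a single concentration, and each concentration was investigated at least four times. pKb was calculated by the van Rossum method. pA2 was derived from Arunlakshana–Schild plots. WB4101 was used as the standard.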

For test [3], the species on record is Homo sapiens. Put plainly: Selectivity for 5HT1A over adrenergic alpha-1 receptor. The procedure, abridged:
(§2)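 Selectivity is the ratio of Ki at 5-HT1A, D1 or D2 to Ki at α1. Ki values are means (±SD) of three separate experiments.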

Test [4] has as its target T2, 5-hydroxytryptamine receptor 1A (Homo sapiens, UniProt P08908).
T2 sequence (P08908 whole entry): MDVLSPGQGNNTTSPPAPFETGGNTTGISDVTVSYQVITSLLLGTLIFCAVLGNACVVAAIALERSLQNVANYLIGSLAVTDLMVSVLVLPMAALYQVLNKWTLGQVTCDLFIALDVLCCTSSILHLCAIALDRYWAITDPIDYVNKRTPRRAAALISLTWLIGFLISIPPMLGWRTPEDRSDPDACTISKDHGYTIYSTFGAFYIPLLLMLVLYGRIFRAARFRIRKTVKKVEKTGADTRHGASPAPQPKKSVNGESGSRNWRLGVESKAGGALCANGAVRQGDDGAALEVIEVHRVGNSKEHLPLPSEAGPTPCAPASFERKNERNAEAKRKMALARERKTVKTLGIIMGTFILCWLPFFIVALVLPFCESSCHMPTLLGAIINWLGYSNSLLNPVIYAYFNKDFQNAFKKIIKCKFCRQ
Put plainly: Binding affinity to 5HT1A.

Test [5] is filed under the species Homo sapiens. Put plainly: Selectivity for dopamine D1 over adrenergic alpha-1 receptor. The procedure, abridged:
as §2

The species entered for another test is Rattus norvegicus. Description: Selectivity for ADRA1D over ADRA1B. Put shortly:
as §1

Alpha adrenergic receptor 1A and 1B (Rattus norvegicus), sequence (P43140 whole entry, looked up, one chain of several): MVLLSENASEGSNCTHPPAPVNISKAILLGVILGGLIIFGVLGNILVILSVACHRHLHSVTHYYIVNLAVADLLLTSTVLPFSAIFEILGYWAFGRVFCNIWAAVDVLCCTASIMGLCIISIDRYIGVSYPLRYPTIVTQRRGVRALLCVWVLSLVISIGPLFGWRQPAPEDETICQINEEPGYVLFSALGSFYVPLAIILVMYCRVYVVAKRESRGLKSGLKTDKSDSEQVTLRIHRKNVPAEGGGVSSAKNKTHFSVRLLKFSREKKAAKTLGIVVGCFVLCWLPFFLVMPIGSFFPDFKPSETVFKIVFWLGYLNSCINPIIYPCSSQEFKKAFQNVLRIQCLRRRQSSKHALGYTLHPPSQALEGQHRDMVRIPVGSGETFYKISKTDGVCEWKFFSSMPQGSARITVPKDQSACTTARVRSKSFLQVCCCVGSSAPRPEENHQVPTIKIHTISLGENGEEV

Regarding `O=c1[nH]c2[nH]c(-c3ccc(Cl)cc3)cc2c(=O)n1CCN1CCN(c2ccccc2Cl)CC1`, the Ratio pKb stood at 2 in test [1] and 10 in the test filed under Rattus norvegicus. The compound further displayed a pKb in test [2] of 6.64. In addition, the Ratio Ki was 573 in the test listed under Homo sapiens [3] and 206 in the test filed under Homo sapiens [5]. Further, the Ki in test [4] was 1.51 µM.
Turning to `Cc1ccc(-c2cc3[nH]c(=O)n(CCN4CCN(c5ccccc5Cl)CC4)c(=O)c3[nH]2)cc1`, the Ratio pKb was 0.4 in test [1] and 1 in the test listed under Rattus norvegicus. Besides, the pKb in test [2] came to 6.37. For the same compound, the Ratio Ki in the test listed under Homo sapiens [3] and in the test listed under Homo sapiens [5] was above 500 in each case. Also, in test [4], the Ki was above 10 µM.
Consider `Cc1ccc(-c2cc3c(=O)n(CCN4CCN(c5ccccc5Cl)CC4)c(=O)[nH]c3[nH]2)cc1`, for which the Ratio pKb (in test [1]; in the test listed under Rattus norvegicus) was 2 throughout. In test [2], this compound registered a pKb of 7.5. For the same compound, the Ratio Ki in the test filed under Homo sapiens [3] was 155; in the test listed under Homo sapiens [5], 33. The same compound displayed a Ki in test [4] of 1.81 µM.
Take `COc1ccc(-c2cc3c(=O)n(CCN4CCN(c5ccccc5Cl)CC4)c(=O)[nH]c3[nH]2)cc1`: the Ratio pKb in test [1] came out at 4; in the test filed under Rattus norvegicus it was 0.5. In test [2], this compound showed a pKb of 8.03. The Ratio Ki in the test filed under Homo sapiens [3] was found to be 65; in the test filed under Homo sapiens [5], 17. The affinity in test [4] corresponds to a Ki of 1.07 µM.

By pKb is commonly meant the negative decadic logarithm of the Kb, by convention in mol/L. A higher pKb goes with a small Kb. As a reminder, the Ki is a measure of affinity in units of concentration, obtained from inhibition or displacement.
